Source: PubChem BioAssay
Inconclusive results are not listed.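 How the source made its calls, unless noted: active means inhibition over a set limit, the all-compound mean plus 3 SD, in both replicate runs; inconclusive means over that limit in just one replicate run; inactive means at or under that limit in both runs.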

How the values were obtained:
[1] = S. cerevisiae growth inhibition in permissive medium (OD615), pilot counter-assay for S. cerevisiae lifespan shortening project, permissive growth control (AID 705;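 active means growth inhibition above 25% in both replicates, a cutoff set 3 SD above the mean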); details: OD615, 24 h, at 10 µM, stronger effect = higher value
In short: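 assay system = Saccharomyces cerevisiae strain carrying genetically modified DeaD replicative-lifespan system | medium = SC raffinose/galactose permissive medium | dosing = 10 µM single dose, 0.25% DMSO | schedule = 24 h compound exposure at 30 °C after 4 h pre-growth | measured by = OD at 615 nm | read-out basis = growth inhibition from lowered OD615 after 24 h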

[2] = S. cerevisiae growth inhibition in restrictive medium, OD615, pilot screen, restrictive growth control, yeast lifespan reduction project (AID 706;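 active means growth inhibition above a set limit, 3 SD over mean compound inhibition, in both replicates, cut at about 43% in these data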;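 further: modified DeaD lifespan yeast strain shifted to restrictive glucose medium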); details: OD615, 48 h, at 10 µM, stronger effect = higher value
In short: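 Buffer or medium: CSMM-D glucose medium. Material: genetically modified Saccharomyces cerevisiae, DeaD replicative lifespan assay strain. Times: 48 h compound exposure at 30 °C. Measured by: optical density at 615 nm.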

[3] = doxorubicin toxicity protection in MRP-1 cells – H69AR cells, CellTiter-Glo, duplicate, MRP-1 activator project, pilot screen (AID 807;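 active means viability increase at or above a cutoff of the median across tested compounds plus 3 SD, cut at about 8.5% in these data, passing the limit was not always enough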;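 further: compound pretreatment 18-22 h then 72 h combined with doxorubicin; 0% = doxorubicin alone and 100% = vehicle without doxorubicin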); details: H69AR viability with doxorubicin, CellTiter-Glo luminescence; at 10 µM; stronger effect = higher value
[4] = viability of HCT116 without oncogenic beta-catenin – human colon tumor cells, pilot screen (AID 823;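 active means cell viability at or below a set limit in both duplicate runs, the limit being the all-compound median minus 4 SD, cut at about 23% in these data, passing the limit was not always enough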;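 further: 0% = wells killed by 20 µM Hyamine and 100% = untreated DMSO cell wells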); details: HCT116 beta-catenin knockout viability, CellTiter-Glo, 60 h; at 10 µM; stronger effect = lower value
[5] = viability of PTEN-null HCT116 cells – cell-based, HCT116 clonal line, CellTiter-Glo, pilot screen (AID 824;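 active means viability at or below 27.92% in each of two runs, the all-compound median minus 4 SD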;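 further: 0% = 20 µM Hyamine control and 100% = vehicle cell control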); details: HCT116 PTEN-deleted viability, 60 h, at 10 µM, stronger effect = lower value
[6] = RAM pathway blockade in budding yeast – dse1pr::URA3 reporter, 5-FOA selection, pilot screen (AID 869);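 further: 0% = DMSO wells with no growth and 100% = 10 µM 1-NA-PP1 with full growth; RAM network block rescues cells from 5-FOA so hits raise OD615 growth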; details: S. cerevisiae dse1pr::URA3 5-FOA growth, OD615, 2 d; at 10 µM; stronger effect = higher value; strain carries analog-sensitive mutant Cbk1 kinase
[7] = RAM signaling pathway blockade in yeast – S. cerevisiae, Pdr1DBD-CYC8 efflux-inhibited sensitized strain, primary screen (AID 1298;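 active means RAM network inhibition above 8.4% in each of two replicates, 3 SD over the compound average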;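 further: 0% = DMSO untreated cells without growth and 100% = 10 µM 1-NA-PP1 full growth; higher means more yeast growth rescued from 5-FOA killing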); details: S. cerevisiae cbk1-as DSE1-URA3 strain, 5-FOA growth OD615, 2 d; at 50 µM; stronger effect = higher value

C=CCNc1ncnc2c1cnn2-c1cccc(C)c1
inactive: growth inhibition [1] 8.9% | growth inhibition [2] 1.8% | viability increase [3] -1.03% | viability [4] 101% | viability [5] 98.5% | inhibition [6] 3.21% | RAM network inhibition [7] 0.06%

O=c1c(N2CCOCC2)nsnc1N1CCOCC1
inactive: growth inhibition [1] 8.28% | growth inhibition [2] -6.26% | viability increase [3] -1.68% | viability [4] 106% | viability [5] 95.8% | inhibition [6] 0.59% | RAM network inhibition [7] -2%

O=C(NCc1ccncc1)C(F)(F)C(F)(F)C(=O)NCc1ccncc1
inactive: growth inhibition [1] -0.215% | growth inhibition [2] -3.65% | viability increase [3] -1.87% | viability [4] 93.9% | viability [5] 85.4% | inhibition [6] 1.33% | RAM network inhibition [7] 1.22%

O=C(CC1NCCNC1=O)OCCCc1ccccc1 (configuration not stated)
inactive: growth inhibition [1] -0.955% | growth inhibition [2] -2.82% | viability increase [3] 0.07% | viability [4] 99.1% | viability [5] 99.9% | inhibition [6] 1.09% | RAM network inhibition [7] 5.29%

C=C(C)Cc1c(C)nc(-c2ccccc2)[nH]c1=O
inactive: growth inhibition [1] -14% | growth inhibition [2] -14.1% | viability increase [3] 0.87% | viability [4] 99.7% | viability [5] 98.5% | inhibition [6] 1.76% | RAM network inhibition [7] 1.46%

Cc1cc2ccccc2n1CCNC(=O)C(C)C
inactive: growth inhibition [1] -8.34% | growth inhibition [2] -7.54% | viability increase [3] -1.99% | viability [4] 102% | viability [5] 98.7% | inhibition [6] 0.15% | RAM network inhibition [7] 2.1%

COc1c(C)cccc1C(=O)Nc1cc(-c2nn3c(C)nnc3s2)ccc1C
inactive: growth inhibition [1] 13.5% | growth inhibition [2] 37% | viability increase [3] -5.61% | viability [4] 73.9% | viability [5] 64.2% | inhibition [6] 2.07% | RAM network inhibition [7] 7.01%

CC1=C(C(=O)OCc2ccccc2)C(c2ccco2)C2=C(CC(C)(C)CC2=O)N1 (configuration not stated)
inactive: growth inhibition [1] -13.1% | growth inhibition [2] -7.33% | viability increase [3] -6.3% | viability [4] 71.9% | viability [5] 67.5% | inhibition [6] 2.4% | RAM network inhibition [7] 1.23%

OCCCc1nc2ccccc2n1CCOc1ccccc1
inactive: growth inhibition [1] -10.4% | growth inhibition [2] 12.7% | viability increase [3] -0.86% | viability [4] 88.5% | viability [5] 94.6% | inhibition [6] 0.595% | RAM network inhibition [7] 2.86%

Cc1ccc(-n2nc3ccc(N)cc3n2)cc1
inactive: growth inhibition [1] -12.9% | growth inhibition [2] 5.77% | viability increase [3] -5.26% | viability [4] 80% | viability [5] 78.5% | inhibition [6] 2.38% | RAM network inhibition [7] 2.79%

CCn1c(=NC(=O)CN2C(=O)CCC2=O)sc2c(C)cc(C)cc21
inactive: growth inhibition [1] -13.1% | growth inhibition [2] -2.35% | viability increase [3] -4.23% | viability [4] 92.2% | viability [5] 91.2% | inhibition [6] 0.505% | RAM network inhibition [7] 6.51%

Cc1nc2scc(-c3cccs3)c2c(=O)o1
inactive: growth inhibition [1] -24% | growth inhibition [2] 14.4% | viability increase [3] -1.96% | viability [4] 95.8% | viability [5] 98.7% | inhibition [6] 1.73% | RAM network inhibition [7] 3.15%

Cc1nn(C)c(C)c1S(=O)(=O)N(CC(=O)NCc1ccco1)c1ccc(C(C)C)cc1
inactive: growth inhibition [1] -10.3% | growth inhibition [2] -2.95% | viability increase [3] -5.76% | viability [4] 96.8% | viability [5] 97.3% | inhibition [6] -0.17% | RAM network inhibition [7] 7.88%

Cc1ccc(Cn2c(CN3CC(C)OC(C)C3)nc3c2c(=O)n(C)c(=O)n3C)cc1 (configuration not stated)
inactive: growth inhibition [1] -5.45% | growth inhibition [2] -10.8% | viability increase [3] -1.28% | viability [4] 96.1% | viability [5] 95.1% | inhibition [6] 2.09% | RAM network inhibition [7] 1.95%

CCOc1ccc(N2C(=O)c3ccccc3C2O)cc1 (configuration not stated)
inactive: growth inhibition [1] 6.33% | growth inhibition [2] 11.8% | viability increase [3] 1.68% | viability [4] 101% | viability [5] 87.5% | inhibition [6] -0.05% | RAM network inhibition [7] 2.58%

CCS(=O)(=O)n1nc(-c2ccccc2)cc1N
inactive: growth inhibition [1] -3.12% | growth inhibition [2] -16.4% | viability increase [3] -1.52% | viability [4] 98.7% | viability [5] 96.7% | inhibition [6] 0.555% | RAM network inhibition [7] 1.53%

CCc1ccc(N2C(=O)c3sc4nnc(C)c(=O)n4c3C2=O)cc1
inactive: growth inhibition [1] -19.9% | growth inhibition [2] -7.66% | viability increase [3] -1% | viability [4] 87.9% | viability [5] 76.9% | inhibition [6] 1.4% | RAM network inhibition [7] 0.21%

COc1ccc(C2C3=C(Nc4ncnn42)c2ccccc2CCC3)cc1 (configuration not stated)
inactive: growth inhibition [1] -12.5% | growth inhibition [2] -17.7% | viability increase [3] -1.45% | viability [4] 91.7% | viability [5] 89.1% | inhibition [6] 1.9% | RAM network inhibition [7] 3.32%

Cn1c(NC(=O)c2cccc(C(F)(F)F)c2)cc(=O)n(C)c1=O
inactive: growth inhibition [1] -16% | growth inhibition [2] -5.14% | viability increase [3] -2.74% | viability [4] 98.8% | viability [5] 94.5% | inhibition [6] 0.925% | RAM network inhibition [7] 1.89%

O=C(O)C1CCCCN1S(=O)(=O)c1ccc(Cl)s1 (configuration not stated)
inactive: growth inhibition [1] -2.17% | growth inhibition [2] 1.02% | viability increase [3] -1.27% | viability [4] 101% | viability [5] 97.3% | inhibition [6] 0.505% | RAM network inhibition [7] -0.42%

CC(=O)Oc1cccc(N2C(=O)C3CC=C(Cl)CC3C2=O)c1 (configuration not stated)
inactive: growth inhibition [1] -5.15% | growth inhibition [2] -22.9% | viability increase [3] -0.7% | viability [4] 89.6% | viability [5] 87.9% | inhibition [6] 2.81% | RAM network inhibition [7] 1.87%

COC(=O)c1sc2ccccc2c1N
inactive: growth inhibition [1] 1.37% | growth inhibition [2] 27.7% | viability increase [3] -3.26% | viability [4] 101% | viability [5] 94.6% | inhibition [6] 0.515% | RAM network inhibition [7] 2.29%

COc1ccc(C2CC(c3ccc(Cl)cc3Cl)Nc3nc(N)nn32)cc1OC (configuration not stated)
inactive: growth inhibition [1] 0.16% | growth inhibition [2] 22.6% | viability increase [3] 6.01% | viability [4] 88.2% | viability [5] 85.7% | inhibition [6] 0.4% | RAM network inhibition [7] 1.22%

CC1CCc2nn(CC(=O)NC3CCCC(C)C3C)cc2C1 (configuration not stated)
inactive: growth inhibition [1] -6.6% | growth inhibition [2] -6.19% | viability increase [3] 1.67% | viability [4] 97.5% | viability [5] 85.3% | inhibition [6] -0.3% | RAM network inhibition [7] 1.94%

O=C(NCCCNC(=O)c1cccs1)c1cccs1
inactive: growth inhibition [1] 3.77% | growth inhibition [2] -0.395% | viability increase [3] 0% | viability [4] 96.6% | viability [5] 108% | inhibition [6] 1.09% | RAM network inhibition [7] 5.26%

O=C(O)C1CC=CCC1C(=O)Nc1cccc(Cl)c1Cl (configuration not stated)
inactive: growth inhibition [1] -8.95% | growth inhibition [2] -11.1% | viability increase [3] -1.82% | viability [4] 99.6% | viability [5] 101% | inhibition [6] 3.07% | RAM network inhibition [7] 0.21%

CCN1CCN(C(c2cccs2)C(C)NC(=O)C(C)C)CC1 (configuration not stated)
inactive: growth inhibition [1] -3.71% | growth inhibition [2] 2.65% | viability increase [3] -2.01% | viability [4] 98% | viability [5] 92.2% | inhibition [6] -0.3% | RAM network inhibition [7] 3.86%

CC1CN(S(=O)(=O)c2ccc(C(=O)Nc3sc4c(c3C(N)=O)CCN(C)C4)cc2)CC(C)O1 (configuration not stated)
inactive: growth inhibition [1] -6.76% | growth inhibition [2] -7.93% | viability increase [3] -0.69% | viability [4] 91.9% | viability [5] 97.7% | inhibition [6] 1.35% | RAM network inhibition [7] 5.2%

CCC(C)Sc1nnc(Cc2cc(=O)[nH]c(=O)[nH]2)n1-c1ccc(OC)cc1 (configuration not stated)
inactive: growth inhibition [1] 5.64% | growth inhibition [2] -6.83% | viability increase [3] -0.09% | viability [4] 104% | viability [5] 102% | inhibition [6] 0.295% | RAM network inhibition [7] 2.22%

Cc1cc(N2CCOCC2)nc(SCC(=O)c2ccccc2)n1
inactive: growth inhibition [1] -16.5% | growth inhibition [2] -4.63% | viability increase [3] -1.98% | viability [4] 99% | viability [5] 91.7% | inhibition [6] 2.53% | RAM network inhibition [7] 2.06%

COCCOC(=O)C1=C(C)NC(=O)NC1C1CC=CCC1 (configuration not stated)
inactive: growth inhibition [1] -6.74% | growth inhibition [2] -6.73% | viability increase [3] 0.63% | viability [4] 91.5% | viability [5] 101% | inhibition [6] 1.45% | RAM network inhibition [7] 5.08%

CC(Oc1ccc(Cl)cc1Cl)c1nc(-c2ccccn2)no1 (configuration not stated)
inactive: growth inhibition [1] -3.06% | growth inhibition [2] 5.3% | viability increase [3] 1.23% | viability [4] 99.1% | viability [5] 87.7% | inhibition [6] 0.375% | RAM network inhibition [7] 2.34%

COCCN1C(=O)C(CC(=O)Nc2ccc(C(=O)O)cc2)SC1=Nc1ccccc1 (configuration not stated)
inactive: growth inhibition [1] -12.5% | growth inhibition [2] -19.2% | viability increase [3] -2.07% | viability [4] 96.4% | viability [5] 97.6% | inhibition [6] 2.39% | RAM network inhibition [7] 2.48%

CCOC(=O)c1c(-c2ccc(C)o2)csc1N
inactive: growth inhibition [1] 4.88% | growth inhibition [2] 0.615% | viability increase [3] -2.73% | viability [4] 97% | viability [5] 93.8% | inhibition [6] 1.57% | RAM network inhibition [7] 4.1%

CCOC(=O)CSCc1nc(-c2ccc(Cl)cc2)oc1C
inactive: growth inhibition [1] -11.6% | growth inhibition [2] -8.34% | viability increase [3] 1.98% | viability [4] 94.8% | viability [5] 89.8% | inhibition [6] 1.97% | RAM network inhibition [7] -1.32%

Cn1c(C(=O)N2CCC(C(=O)N3CCOCC3)CC2)cc2sccc21
inactive: growth inhibition [1] -9.67% | growth inhibition [2] -7.13% | viability increase [3] 1.85% | viability [4] 98.7% | viability [5] 98.8% | inhibition [6] 0.59% | RAM network inhibition [7] 0.9%
